Source: PubChem (several laboratories)
Shown are actives, neighbours in structure and some others; about 4.9% of the full set was active somewhere.
STAT1 inh: STAT1 signaling inhibitors, primary screen, cell-based, HTS, luciferase reporter; NIH 3T3 STAT1-luciferase reporter, IFN-gamma, luminescence; inhibition, % at 5.5 µM; hit rate 0.35% among 200,000; AID 920, 2007;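 active means inhibition above a set limit, the mean inhibition across all tested compounds plus 3 SD, cut at about 34% in these data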;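 further: 0% = IFN-gamma with DMSO and 100% = IFN-gamma with 300 µM nifuroxazide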
STAT3 activator: IL-6 driven STAT3 reporter potentiators, primary screen, U3A cells, luciferase, luminescence, MLSCN library | activation (% of control), % at 5.6 µM | hit rate 0.91% among 190,000 | IL-6 STAT3-luciferase reporter; 100% = signal with IL-6 EC80 alone | AID 871, 2007;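 active means activation above the screen-wide mean of compound activation plus 3 SD, cut at about 130% in these data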;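 further: 0% = background luminescence of wells with medium and substrate only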
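Material: STAT3-luciferase reporter U3A cells. Controls: IL-6-treated wells, 100% activation. Read-out: % activation versus median of IL-6-stimulated wells. Probe or stimulus: IL-6 stimulus at 33 ng/mL final. Timing: compound 1 h, then IL-6 6 h at 37 °C. Signal: reporter luminescence signal.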
STAT3 inh: IL-6 driven STAT3 reporter inhibitors, primary screen, U3A cells, luciferase, luminescence, MLSCN library; IL-6 STAT3-luciferase reporter; host cell line lacks STAT1; inhibition, % at 5.5 µM; hit rate 0.89% among 190,000; AID 862, 2007;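 active means inhibition above the mean inhibition across all screened compounds plus 3 SD, cut at about 44% in these data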;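 further: 0% = DMSO only wells and 100% = 100 µM nifuroxazide control wells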
STAT1 activator: STAT1 signaling activators, primary screen, cell-based, HTS, luciferase reporter; hit rate 2.6% among 200,000; NIH 3T3 STAT1-luciferase reporter, IFN-gamma, luminescence; 100% = IFN-gamma alone, no compound; activation (% of control), % at 5.5 µM; AID 932, 2007;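 active means activation above the screen-wide mean activation plus 3 SD, cut at about 130% in these data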;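 further: raw ratio to IFN-gamma control signal so 100% means no change and 0% no light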
NF-kB neuron act: activators of NF-kB expression in neurons, primary screen, cell-based, HTS; human neuronal cells, NF-kB reporter expression; hits give high values; fold change at 12.5 µM; hit rate 1.6% among 190,000; AID 1239, 2008; in the data active means fold change above about 3.3
APP 5'UTR act: activators of APP 5'UTR luciferase reporter, primary screen, SH-SY5Y cells; SH-SY5Y APP 5'UTR luciferase reporter, luminescence; zero percent = DMSO vehicle wells; activation, % at 2 µM; hit rate 1% among 190,000; AID 1276, 2008;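 active means activation above a set limit, based on mean plus 3 SD of controls, cut at about 140% in these data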
Active calls of the source: *; · = no result shown.

SMILES	STAT1 inh	STAT3 activator	STAT3 inh	STAT1 activator	NF-kB neuron act	APP 5'UTR act
CCCCOCCCNS(=O)(=O)c1ccccc1	-7	106	-3	107	1.2	-4
Cc1ccc(C(=O)Nc2cc3ccccc3oc2=O)cc1	94*	10	106*	12	1.1	-66
COC(=O)c1ccc(Oc2cc(C)nc(-n3nc(C)cc3C)n2)cc1	5	127	-28	96	3.9*	-94
COCCN(CCOC)S(=O)(=O)c1ccc(C(=O)Nc2sc3c(c2C(N)=O)CCCCC3)cc1	-31	105	-6	129*	0.52	90
COc1ccc(S(=O)(=O)N(CC(=O)NCc2cccnc2)c2ccc(F)cc2)cc1OC	8	98	0	93	1.2	0
O=C(Nc1ccc(Cl)cc1)Nc1cccc(C(=O)O)c1	88*	18	99*	18	2	1
Cn1cccc1C(=O)OCC(=O)N1CC(=O)Nc2ccccc21	-6	99	2	104	1.1	-8
O=C(CSc1ncccc1-c1nc2ccccc2[nH]1)NCc1ccco1	0	83	22	100	0.85	16
Oc1ccccc1N=Cc1sc2ccccc2c1Cl	11	135*	-48	90	2.6	7
O=C(N/N=C/c1ccccn1)c1ccc([N+](=O)[O-])cc1	-37	93	10	133*	1.5	16
Cc1cccc(NC(=O)c2ccc(N3CCCCC3)c([N+](=O)[O-])c2)n1	-50	96	10	144*	5.2*	159*
CCC1=NN(C(=O)Cc2ccc([N+](=O)[O-])cc2)C(O)(C(C)(C)C)C1 (stereo not drawn)	19	96	6	83	3.5*	8
O=C(Cc1ccc(S(=O)(=O)N2CCCCC2)s1)Nc1cccc2ccccc12	2	105	3	98	1.2	5
Cc1ccc(NC(=O)COC(=O)c2ccc([N+](=O)[O-])o2)cc1S(=O)(=O)N1CCCCCC1	-5	100	1	104	1.1	10
Cc1cc(C)n(-c2nc3ccccc3s2)n1	-26	101	1	122	2.1	38
O=C(c1ccccc1)N1CCSc2sccc2C1=O	37*	61	50*	64	1.3	-28
Cc1cccc(NC(=O)/C=C/c2ccc(Cl)cc2)n1	-44	71	36	139*	1.2	182*
Fc1cc(F)c2nc(Nc3nc4cc5c(cc4s3)OCO5)sc2c1	-14	108	-13	113	2.2	16
Cc1cccc(C(=O)NCC(=O)N2CC(=O)Nc3ccccc32)c1	-1	105	2	101	1.1	10
CN(c1ccccc1)S(=O)(=O)c1cccc(NC(=O)CCN2C(=O)C3CCCCC3C2=O)c1 (stereo not drawn)	0	104	4	99	1.1	7
O=C(O)CCCNC(=O)Nc1ccccc1	2	94	4	98	13*	3
COc1ccc2occ(C(=O)c3cccs3)c2c1	-31	109	-4	128	4.3*	55
NC(=O)CSCc1nc2ccccc2s1	-1	135*	-42	101	1.1	20
COC(=O)c1[nH]c2ccc(C)cc2c1NC(=O)Oc1ccccc1	-11	112	-5	110	1.9	35
Cc1ccc2cc(/C=N/NC(=O)CN3CCCCC3)c(Cl)nc2c1	-5	87	17	103	1.2	5
SMILES	STAT1 inh	STAT3 activator	STAT3 inh	STAT1 activator	NF-kB neuron act	APP 5'UTR act
NS(=O)(=O)c1ccc(N/C=C\C(=O)c2ccncc2)cc1	-11	105	-3	108	1.1	-23
COc1ccc(/C=N/Nc2ccc([N+](=O)[O-])cc2S(=O)(=O)N2CCN(C)CC2)cc1	-8	102	-2	107	5.5*	·
COc1ccccc1C(=O)Nc1nnc(-c2ccco2)s1	-41	101	4	138*	3.2	145*
N#C/C(=C\Nc1ccc2c(c1)OCCO2)c1nc(-c2ccccc2)cs1	-6	102	2	106	1.2	10
CCOc1ccc(NC(=O)COC(=O)C23CC4CC(CC(C4)C2)C3)c([N+](=O)[O-])c1	2	95	4	100	1.4	5
Cc1cc(NCCCN2CCOCC2)n2ncc(-c3ccccc3)c2n1	-51	117	-18	147*	4.4*	156*
CCOc1c2ccc(C(=O)NCCc3ccc(C)cc3)cc2nn1CC	0	105	2	100	1.1	21
CS(=O)(=O)NCC(c1ccco1)N1CCN(c2ccc(F)cc2)CC1 (stereo not drawn)	4	100	-5	97	1	8
O=C(Nc1ccccc1F)Nc1ccc([N+](=O)[O-])cc1Cl	-27	87	20	122	1.7	54
c1ccc(CSc2ccc(-c3cccs3)nn2)nc1	-38	94	15	136*	2.5	78
COCC(=O)Nc1nnc(-c2ccc(C(C)(C)C)cc2)s1	-39	91	15	136*	8.4*	142*
COc1ccc(/C=C/C(=O)Nc2cccc(N3CCOCC3)c2)cc1OC	14	104	1	88	0.56	-13
O=C(/C=C\c1ccccc1OC(=O)c1ccccc1F)c1cc2ccccc2o1	4	118	-17	96	4.3*	87
COc1ccc2nc3cccc(OC)c3nc2c1	-32	99	3	129*	0.95	7
O=C(CC(=O)c1cc(Cl)ccc1O)c1ccccc1	-34	108	-4	131*	2	58
COc1ccc(N2CCN(C(=O)CSc3nc4[nH]ncc4c(=O)n3-c3ccc(Br)cc3)CC2)cc1	20	98	4	80	3.3*	-2
COCCn1c(C)cc(C(=O)COC(=O)c2c(C)nn(Cc3ccccc3)c2C)c1C	7	97	8	93	0.88	8
Cc1ccc(S(=O)(=O)N[C@H](C(=O)OCC(=O)N2N=C(c3ccc(Cl)cc3)CC2c2ccco2)C(C)C)cc1 (stereo partly drawn)	0	114	-16	100	0.78	-17
NNC(=O)c1cccc(COc2cccc(Br)c2)c1	-12	97	5	111	1.8	43
Clc1ccc(/C=C/c2nc3ccccc3[nH]2)c(Cl)c1	68*	31	87*	39	2	221*
CC(C)(C)c1ccc(C(=O)Nc2ccccc2Cl)cc1	-16	74	34	115	4.8*	201*
CCSc1nnc(NC(=O)c2ccc3c(c2)OCO3)s1	-20	87	19	118	3.4*	53
Cc1cc(C)n(C(=O)/C(C#N)=C/N(C)C)n1	-8	99	5	106	0.97	-13
CCOC(=O)N1CCN(c2nc(C(F)(F)F)nc3c(C)cc(C)cc23)CC1	-4	74	34	104	1	0
COc1ccc(/C=N/NC(=O)c2[nH]c3ccc(Br)cc3c2-c2ccccc2)cc1	-30	152*	-59	127	3.3	-97
CSc1nnc(CSc2cc(C)nc(N(C)C)n2)o1	7	96	8	94	1.1	-5
COc1cc(C#N)c(N=C(SCC#N)N2CCOCC2)cc1OC	5	90	17	93	1.2	-1
CCCCc1ccc(S(=O)(=O)NCCc2ccncc2)cc1	8	72	38	92	0.89	-9
